Results pooled from the literature.

With Cc1cc(Cl)c(Cl)cc1NC(=O)c1ccc(N2CCNCC2)nc1 the scaled CLint was 47 mL/min/kg (metabolic stability; CD-1 mouse, liver microsomes; 1 µM, 1 h, pH 7.4).
With CC(=O)Nc1nnc(N2CCN([C@@H](C)c3ccc4c(c3)OCO4)CC2)s1 the fraction unbound was 0.068 (monkey, plasma; 1 µM).
With O=C(CCCCCCC(=O)Nc1ccccc1)NO the Cmax was 39 ng/mL (cat, serum; oral, 250 mg/m², single dose).
The Vd/F of C#Cc1cccc(Nc2ncnc3cc(OCCOC)c(OCCOC)cc23)c1 is reported as 4.3 L/kg (male Sprague-Dawley rat, plasma; oral, 12 mg/kg, single dose).
With O=C(O)C1CCN(c2nc(-c3ccccn3)nc3ccccc23)C1 (stereo not shown) the microsomal CLint was under 1 µL/min/mg (metabolic stability; mouse, liver microsomes).
With Cc1ccc(-c2nc3ccccc3o2)cc1NC(=O)c1cc([N+](=O)[O-])c(N2CCNCC2)cc1Cl the scaled CLint was 12 mL/min/kg (metabolic stability; CD-1 mouse, liver microsomes; 1 µM, 1 h, pH 7.4).
c1ccc(-c2nc(NCc3nc4ccccc4o3)c3ccccc3n2)nc1 has a microsomal CLint of 119 µL/min/mg (metabolic stability; mouse, liver microsomes).
The Vd/F of CNCc1cc(-c2ccccc2F)n(S(=O)(=O)c2cccnc2)c1 is reported as 32.2 L/kg (Sprague-Dawley rat, plasma; oral, 10 mg/kg).
For c1ccc(-c2nc(N3CCc4cccnc4C3)c3ccccc3n2)nc1, the microsomal CLint was 520 µL/min/mg (metabolic stability; mouse, liver microsomes).
Oc1c(Br)cc(Cl)c2cccnc12 gave a Vd/F of 15.1 L/kg (Sprague-Dawley rat, plasma; subcutaneous, 10 mg/kg).
